This note sets out measurements from ChEMBL document CHEMBL3286311, “Novel and high affinity fluorescent ligands for the serotonin transporter based on (s)-citalopram” (ACS Med Chem Lett, 2014).

Active and inactive are the calls of the source. The rule behind the calls is not given here.

For assay [1], the target named is T1, Sodium-dependent serotonin transporter (Homo sapiens, UniProt P31645). As to the kind of experiment: Inhibition of 5-hydroxy[3H]tryptamine uptake at human SERT expressed in African green monkey COS7 cells incubated for 10 mins prior to radioligand addition measured after 5 mins by scintillation counting analysis. It counts as cell-based, COS-7.
Target sequence in this assay (P31645 whole entry): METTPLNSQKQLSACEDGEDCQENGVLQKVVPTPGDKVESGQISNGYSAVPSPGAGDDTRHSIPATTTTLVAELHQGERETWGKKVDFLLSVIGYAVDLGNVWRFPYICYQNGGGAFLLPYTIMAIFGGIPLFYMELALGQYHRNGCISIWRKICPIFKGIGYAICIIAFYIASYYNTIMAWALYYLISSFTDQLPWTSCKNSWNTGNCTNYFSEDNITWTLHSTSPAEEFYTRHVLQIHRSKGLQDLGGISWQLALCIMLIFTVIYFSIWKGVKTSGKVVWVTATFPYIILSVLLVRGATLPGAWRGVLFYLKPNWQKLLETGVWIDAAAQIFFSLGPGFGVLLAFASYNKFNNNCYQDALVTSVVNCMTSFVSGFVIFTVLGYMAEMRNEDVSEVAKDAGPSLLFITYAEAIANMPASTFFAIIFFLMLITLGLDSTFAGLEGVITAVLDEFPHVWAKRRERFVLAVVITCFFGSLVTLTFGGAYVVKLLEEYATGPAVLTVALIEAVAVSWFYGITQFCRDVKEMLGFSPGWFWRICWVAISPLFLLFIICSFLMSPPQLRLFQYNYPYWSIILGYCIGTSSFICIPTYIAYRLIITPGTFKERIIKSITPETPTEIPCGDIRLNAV
The target in assay [2] is T2, Sodium-dependent dopamine transporter (Homo sapiens, UniProt Q01959). In words: Inhibition of 2,5,6-[3H]-dopamine uptake at human DAT expressed in African green monkey COS7 cells at 10 uM incubated for 10 mins prior to radioligand addition measured after 5 mins by scintillation counting analysis. It counts as cell-based. To be noted: COS-7.
T2 sequence (Q01959 whole entry): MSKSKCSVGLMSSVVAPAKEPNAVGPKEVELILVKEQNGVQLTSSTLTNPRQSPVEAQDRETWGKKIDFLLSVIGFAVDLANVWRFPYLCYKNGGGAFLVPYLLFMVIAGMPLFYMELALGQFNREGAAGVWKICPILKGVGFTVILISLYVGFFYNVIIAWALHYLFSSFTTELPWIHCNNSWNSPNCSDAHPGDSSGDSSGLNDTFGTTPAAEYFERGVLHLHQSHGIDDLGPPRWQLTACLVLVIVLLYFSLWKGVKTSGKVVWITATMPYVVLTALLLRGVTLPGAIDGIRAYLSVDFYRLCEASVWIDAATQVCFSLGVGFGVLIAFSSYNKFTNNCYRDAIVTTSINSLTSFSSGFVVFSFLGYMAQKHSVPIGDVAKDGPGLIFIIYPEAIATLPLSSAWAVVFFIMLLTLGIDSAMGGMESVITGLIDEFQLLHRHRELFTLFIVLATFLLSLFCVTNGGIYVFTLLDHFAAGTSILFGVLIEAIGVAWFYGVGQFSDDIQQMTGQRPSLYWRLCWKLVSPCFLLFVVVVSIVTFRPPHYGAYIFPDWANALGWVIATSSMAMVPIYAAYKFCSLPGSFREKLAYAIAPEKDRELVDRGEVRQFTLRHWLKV
In assay [3] the target is T3, Sodium-dependent noradrenaline transporter (Homo sapiens, UniProt P23975). In words: Inhibition of 2,5,6-[3H]-dopamine uptake at human NET expressed in African green monkey COS7 cells at 10 uM incubated for 10 mins prior to radioligand addition measured after 5 mins by scintillation counting analysis. To be noted: COS-7. It counts as cell-based.
T3 sequence (P23975 whole entry): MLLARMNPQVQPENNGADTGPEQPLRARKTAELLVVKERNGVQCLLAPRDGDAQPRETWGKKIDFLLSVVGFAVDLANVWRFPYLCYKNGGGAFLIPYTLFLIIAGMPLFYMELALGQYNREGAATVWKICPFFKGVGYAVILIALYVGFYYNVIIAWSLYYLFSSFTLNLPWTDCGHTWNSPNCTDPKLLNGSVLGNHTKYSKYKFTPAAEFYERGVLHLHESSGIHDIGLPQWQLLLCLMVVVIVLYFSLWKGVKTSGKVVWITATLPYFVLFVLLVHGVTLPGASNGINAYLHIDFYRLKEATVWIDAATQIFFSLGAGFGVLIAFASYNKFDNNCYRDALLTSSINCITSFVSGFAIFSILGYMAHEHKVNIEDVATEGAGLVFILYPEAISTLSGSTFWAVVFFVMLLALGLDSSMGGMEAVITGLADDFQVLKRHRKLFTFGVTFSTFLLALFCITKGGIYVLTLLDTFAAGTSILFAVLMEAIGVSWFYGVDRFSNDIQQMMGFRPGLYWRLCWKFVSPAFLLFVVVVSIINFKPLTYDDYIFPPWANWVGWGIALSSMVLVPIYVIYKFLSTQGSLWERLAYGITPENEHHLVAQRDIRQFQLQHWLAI
The target of assay [4] is T1, Sodium-dependent serotonin transporter. As to the kind of experiment: Displacement of [3H]-S-citalopram from human SERT expressed in African green monkey COS7 cells incubated for 10 mins prior to [3H]-S-citalopram addition measured after 2 hrs by scintillation counting analysis. The class given is cell-based, COS-7. The method in brief:
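Competition binding at hSERT in transiently transfected COS7 cells with [3H]-S-citalopram (2 nM) as radioligand. IC50 came from nonlinear regression and was converted to Ki using a Kd for [3H]-S-citalopram determined in parallel. SE interval is from pKi ± SE. Values are means of three to four experiments, each in triplicate.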
Target sequence in this assay (P31645 whole entry): as the sequence (P31645 whole entry) above

For assay [5] the target is unchanged. As to the kind of experiment: Binding affinity to N-terminal EGFP-tagged SERT (unknown origin) expressed in HEK293 cells at 20 nM after 10 mins by confocal laser scanning microscopy. The class given is cell-based. The method in brief:
(§1)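 Live confocal imaging of HEK293 cells transiently expressing SERT with an N-terminal EGFP tag. Cells were incubated at room temperature with 20 nM ligand and imaged at 0, 1, 5, 10 or 20 min. Rhodamine signal was compared with the EGFP signal and merged with a transmission image. Paroxetine (100 μM) was coincubated as the specificity control. Three identical experiments were run.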
Target sequence in this assay (P31645 whole entry, looked up): as the sequence (P31645 whole entry) above

The target is the same in assay [6]. In words: Binding affinity to N-terminal EGFP-tagged SERT (unknown origin) expressed in HEK293 cells at 20 nM after 10 mins by confocal laser scanning microscopy in presence of SERT inhibitor paroxetine. The class given is cell-based. The method in brief: as §1
Target sequence in this assay (P31645 whole entry, looked up): as the sequence (P31645 whole entry) above
For assay [7] the target is unchanged. As to the kind of experiment: Binding affinity to N-terminal EGFP-tagged SERT (unknown origin) expressed in HEK293 cells at 20 nM by confocal laser scanning microscopy. The class given is cell-based. To be noted: TDE = time-dependent effect. The method in brief:
as §1
Target sequence in this assay (P31645 whole entry, looked up): as the sequence (P31645 whole entry) above

Assay [8] shares this target. As to the kind of experiment: Selectivity ratio of ZP455 Ki to compound Ki for human SERT.
Target sequence in this assay (P31645 whole entry, looked up): as the sequence (P31645 whole entry) above
The target in assay [9] is T2, Sodium-dependent dopamine transporter. As to the kind of experiment: Inhibition of 2,5,6-[3H]-dopamine uptake at human DAT expressed in African green monkey COS7 cells incubated for 10 mins prior to radioligand addition measured after 5 mins by scintillation counting analysis. It counts as cell-based, COS-7. The method in brief: (§2)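 Uptake inhibition in transiently transfected COS7 cells, with 2,5,6-[3H]dopamine as substrate for both DAT and NET. IC50 came from nonlinear regression. Ki was calculated using the dopamine KM, which was determined in parallel. Values are means of three to four repeats, each in triplicate, with SE interval from pKI ± SE.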

Assay [10] concerns the target T3, Sodium-dependent noradrenaline transporter. In words: Inhibition of 2,5,6-[3H]-dopamine uptake at human NET expressed in African green monkey COS7 cells incubated for 10 mins prior to radioligand addition measured after 5 mins by scintillation counting analysis. The class given is cell-based, COS-7. The gist of the method: as §2

One may read the Ki as the equilibrium dissociation constant of an inhibitor or competing ligand from its target. Regarding `CCN(CC)c1ccc2c(-c3ccc(S(=O)(=O)NCCCCCC(=O)NCCCCCN(C)CCC[C@@]4(c5ccc(F)cc5)OCc5cc(C#N)ccc54)cc3S(=O)(=O)[O-])c3ccc(=[N+](CC)CC)cc-3oc2c1`, the Ki in assay [1] amounted to 250 nM; in assay [4] it was 180 nM. Moreover, the inhibition result in assay [2] and in [3] was “inactive” each time.

As for `CCN(CC)c1ccc2c(-c3ccc(S(=O)(=O)NCCCCCC(=O)NCCCN(C)CCC[C@@]4(c5ccc(F)cc5)OCc5cc(C#N)ccc54)cc3S(=O)(=O)[O-])c3ccc(=[N+](CC)CC)cc-3oc2c1`, the Ki in assay [1] came to 140 nM; in assay [4], 11 nM. Further, the inhibition result in [2] and in [3] was “inactive” each time.

Turning to `CCN(CC)c1ccc2c(-c3ccc(S(=O)(=O)NCCCCCC(=O)NCc4ccc5c(c4)CO[C@@]5(CCCN(C)C)c4ccc(F)cc4)cc3S(=O)(=O)[O-])c3ccc(=[N+](CC)CC)cc-3oc2c1`, the Ki is 34 nM in [1] and 3 nM in [4]. Further, the inhibition result in assay [2] and in assay [3] was “inactive” throughout. The result in [5] was Active. The outcome in assay [6] was inactive. Also, the Activity result in assay [7] was “tde”. Moreover, the Ratio Ki in assay [8] worked out at 75.

As for `CN(C)CCC[C@@]1(c2ccc(F)cc2)OCc2cc(C#N)ccc21`, the inhibition result in assay [2] and in assay [3] was “inactive” throughout.

On to `CCN(CC)c1ccc2c(-c3ccc(S(=O)(=O)NCCCCCC(=O)NCCN4C5CCC4[C@@H](C(=O)OC)[C@@H](c4ccc(Cl)c(Cl)c4)C5)cc3S(=O)(=O)[O-])c3ccc(=[N+](CC)CC)cc-3oc2c1` (stereo not given in full), for which the Ki in assay [1] was determined as 94 nM; in [9] it was 20 nM; in [10], 91 nM.

With `CCN(CC)c1ccc2c(-c3ccc(S(=O)(=O)NCCCCCC(=O)NCCCc4ccc5c(c4)CO[C@@]5(CCCN(C)C)c4ccc(F)cc4)cc3S(=O)(=O)[O-])c3ccc(=[N+](CC)CC)cc-3oc2c1`, the Ki in [1] was found to be 37 nM; in [4] it was 11 nM. Moreover, the inhibition entry in [2] and in assay [3] was “inactive” in each case.
